Source: ChEMBL document CHEMBL1141651, “Discovery of a potent, selective, and orally active proteasome inhibitor for the treatment of cancer” (J Med Chem, 2008)

Tests used:
[1] = target: Interstitial collagenase (Homo sapiens) (UniProt P03956); experiment: Inhibition of human MMP1 at 10 uM
[2] = target: Macrophage metalloelastase (Homo sapiens) (UniProt P39900); experiment: Inhibition of human MMP12 at 10 uM
Homo sapiens = species on record: Homo sapiens; experiment: Inhibition of human chymotrypsin at 10 uM
[3] = Half life in CD1 mouse at 10 mg/kg, po; type: ADME, organism-based; set-up: dose 10 mg/kg, route oral; details: in vivo
Summary of the method: (§1)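 Female Sprague–Dawley rats and CD-1 mice each received a single iv or oral (po) dose. Terminal half-life and systemic clearance were estimated from plasma exposure over time, alongside AUC0→∞, Vss and absolute oral bioavailability.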

[4] = target: Cathepsin B (Homo sapiens) (UniProt P07858); experiment: Inhibition of human cathepsin B at 10 uM
[5] = target: Procathepsin L (Homo sapiens) (UniProt P07711); experiment: Inhibition of human cathepsin L at 10 uM
Sus scrofa [6] = species on record: Sus scrofa; experiment: Inhibition of pig pepsin at 10 uM
Trypsin (Homo sapiens) = Trypsin (Homo sapiens) (UniProt P07477+P07478+P35030); experiment: Inhibition of human trypsin at 10 uM; type: protein assay
Chymase = Chymase (Homo sapiens, UniProt P23946); experiment: Inhibition of human chymase
[7] = Inhibition of bovine alpha chymotrypsin; set-up: species or system Bos taurus
[8] = target: Disintegrin and metalloproteinase domain-containing protein 17 (Homo sapiens) (UniProt P78536); experiment: Inhibition of human TACE at 10 uM
[9] = Half life in Sprague-Dawley rat at 0.8 mg/kg, po; type: ADME, organism-based; set-up: dose 0.8 mg/kg, route oral; details: in vivo; summary of the method: as §1
Caspase-1 (Homo sapiens) = Caspase-1 (Homo sapiens) (UniProt P29466); experiment: Inhibition of human caspase 1 at 10 uM
[10] = target: Coagulation factor VII (Homo sapiens) (UniProt P08709); experiment: Inhibition of human factor 7a at 10 uM
Renin (Homo sapiens) = Renin (Homo sapiens) (UniProt P00797); experiment: Inhibition of human renin at 10 uM
[11] = Half life in CD1 mouse at 4 mg/kg, iv; type: ADME, organism-based; set-up: dose 4 mg/kg, route intravenous; details: in vivo; summary of the method: as §1
[12] = target: Protease (Human immunodeficiency virus 1) (UniProt Q9YQ12); experiment: Inhibition of HIV1 protease at 10 uM
[13] = target: Calpain-1 catalytic subunit (Homo sapiens) (UniProt P07384); experiment: Inhibition of human calpain 1 at 10 uM
Caspase-9 (Homo sapiens) = Caspase-9 (Homo sapiens) (UniProt P55211); experiment: Inhibition of human caspase 9 at 10 uM
Caspase-7 (Homo sapiens) = Caspase-7 (Homo sapiens) (UniProt P55210); experiment: Inhibition of human caspase 7 at 10 uM
[14] = target: Tissue-type plasminogen activator (Homo sapiens) (UniProt P00750); experiment: Inhibition of human TPA at 10 uM
[15] = target: Stromelysin-1 (Homo sapiens) (UniProt P08254); experiment: Inhibition of human MMP3 at 10 uM
Sus scrofa [16] = species on record: Sus scrofa; experiment: Inhibition of pig pancreatic elastase 1 at 10 uM
Cathepsin G = Cathepsin G (Homo sapiens, UniProt P08311); experiment: Inhibition of human cathepsin G
Cytochrome P450 2C19 = Cytochrome P450 2C19 (Homo sapiens, UniProt P33261); experiment: Inhibition of human recombinant CYP2C19 upto 30 uM; type: ADME; details: recombinant enzyme
Summary of the method: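 Recombinant human P-450 isoforms (1A2, 2C9, 2C19, 2D6) with fluorescent P-450 substrates; tested at concentrations up to 30 µM to gauge inhibition.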

[17] = Metabolic stability in dog liver microsomes; type: ADME, Canis lupus familiaris, Microsome
[18] = Metabolic stability in human liver microsomes; type: ADME, Microsome
[19] = Inhibition of human chymotrypsin
Summary of the method: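 Cross-reactivity was tested against human pancreas α-chymotrypsin using a fluorogenic specific substrate. Results are expressed as IC50.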

[20] = Clearance in Sprague-Dawley rat at 0.2 mg/kg, iv; type: ADME, organism-based; set-up: dose 0.2 mg/kg, route intravenous; details: in vivo; summary of the method: as §1
[21] = AUC (0 to infinity) in Sprague-Dawley rat at 0.2 mg/kg, iv; type: ADME, organism-based; set-up: dose 0.2 mg/kg, route intravenous, time infinity; details: plasma
Summary of the method: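 Female Sprague–Dawley rats received a single dose by the iv or oral route. AUC from 0 to infinity was reported alongside terminal half-life, Vss, clearance and absolute oral bioavailability.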

[22] = target: Cathepsin Z (Homo sapiens) (UniProt Q9UBR2); experiment: Inhibition of human cathepsin Z at 10 uM
[23] = target: Coagulation factor X (Homo sapiens) (UniProt P00742); experiment: Inhibition of human factor 10a at 10 uM
Chain of Coagulation factor X (Homo sapiens) (P00742 41-179 limits assumed): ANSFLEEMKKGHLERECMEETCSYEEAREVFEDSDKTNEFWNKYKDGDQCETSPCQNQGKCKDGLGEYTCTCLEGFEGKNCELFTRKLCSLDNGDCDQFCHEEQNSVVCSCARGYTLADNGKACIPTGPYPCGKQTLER
Chain of Coagulation factor X (Homo sapiens) (P00742 235-488 limits assumed): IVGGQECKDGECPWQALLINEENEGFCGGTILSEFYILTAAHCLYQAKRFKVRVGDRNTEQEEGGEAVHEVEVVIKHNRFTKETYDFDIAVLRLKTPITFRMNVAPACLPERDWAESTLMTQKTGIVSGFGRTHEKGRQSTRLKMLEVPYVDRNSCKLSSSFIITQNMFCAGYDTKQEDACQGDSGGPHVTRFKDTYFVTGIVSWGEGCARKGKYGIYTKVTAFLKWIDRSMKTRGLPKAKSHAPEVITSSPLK

Chain of Chymase (P23946 whole entry): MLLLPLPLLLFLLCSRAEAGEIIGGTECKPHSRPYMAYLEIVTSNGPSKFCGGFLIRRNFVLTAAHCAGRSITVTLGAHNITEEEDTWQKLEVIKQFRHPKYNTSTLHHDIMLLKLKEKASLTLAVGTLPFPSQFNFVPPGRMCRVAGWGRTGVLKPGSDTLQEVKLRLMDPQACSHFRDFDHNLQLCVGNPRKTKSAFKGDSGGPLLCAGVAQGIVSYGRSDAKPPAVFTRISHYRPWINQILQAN
Chain of Coagulation factor VII (Homo sapiens) (P08709 61-212 limits assumed): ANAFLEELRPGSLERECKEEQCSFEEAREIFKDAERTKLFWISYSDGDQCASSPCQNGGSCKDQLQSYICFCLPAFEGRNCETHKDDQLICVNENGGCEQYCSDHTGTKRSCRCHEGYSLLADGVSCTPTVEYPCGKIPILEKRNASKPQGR
Chain of Coagulation factor VII (Homo sapiens) (P08709 213-466 limits assumed): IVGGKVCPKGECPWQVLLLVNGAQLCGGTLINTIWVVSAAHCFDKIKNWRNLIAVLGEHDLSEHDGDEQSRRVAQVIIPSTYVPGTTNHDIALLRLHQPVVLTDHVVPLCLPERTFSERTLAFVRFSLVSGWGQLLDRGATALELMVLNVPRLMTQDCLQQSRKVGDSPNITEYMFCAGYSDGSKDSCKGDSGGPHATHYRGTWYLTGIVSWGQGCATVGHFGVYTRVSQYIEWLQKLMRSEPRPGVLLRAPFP
Chain of Stromelysin-1 (Homo sapiens) (P08254 100-477 limits assumed): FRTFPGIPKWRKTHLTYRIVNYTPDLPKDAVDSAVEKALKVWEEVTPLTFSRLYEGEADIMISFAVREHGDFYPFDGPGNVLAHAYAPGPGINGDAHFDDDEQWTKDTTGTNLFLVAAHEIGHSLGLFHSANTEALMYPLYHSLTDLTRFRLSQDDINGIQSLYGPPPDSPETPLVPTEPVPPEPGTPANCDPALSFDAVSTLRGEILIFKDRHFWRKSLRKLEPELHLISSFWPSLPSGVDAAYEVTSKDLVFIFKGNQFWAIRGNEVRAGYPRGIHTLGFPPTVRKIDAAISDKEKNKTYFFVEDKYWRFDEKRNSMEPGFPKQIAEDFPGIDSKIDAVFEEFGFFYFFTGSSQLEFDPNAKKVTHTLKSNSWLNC
Chain of Cytochrome P450 2C19 (P33261 whole entry, canonical isoform): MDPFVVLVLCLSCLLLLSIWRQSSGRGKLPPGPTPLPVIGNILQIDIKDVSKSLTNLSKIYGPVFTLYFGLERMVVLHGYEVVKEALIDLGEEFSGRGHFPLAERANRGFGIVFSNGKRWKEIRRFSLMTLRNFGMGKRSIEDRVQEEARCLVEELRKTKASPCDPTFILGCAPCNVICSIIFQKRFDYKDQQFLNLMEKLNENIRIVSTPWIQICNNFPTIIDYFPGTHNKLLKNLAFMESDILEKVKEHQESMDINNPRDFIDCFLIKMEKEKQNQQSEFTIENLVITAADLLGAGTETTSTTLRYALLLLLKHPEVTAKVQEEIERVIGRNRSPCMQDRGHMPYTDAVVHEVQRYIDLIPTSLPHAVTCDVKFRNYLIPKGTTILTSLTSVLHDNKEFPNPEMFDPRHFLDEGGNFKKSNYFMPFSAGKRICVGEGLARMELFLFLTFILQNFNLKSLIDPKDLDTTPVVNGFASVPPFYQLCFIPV
Chain of Protease (Human immunodeficiency virus 1) (Q9YQ12 as listed by the source): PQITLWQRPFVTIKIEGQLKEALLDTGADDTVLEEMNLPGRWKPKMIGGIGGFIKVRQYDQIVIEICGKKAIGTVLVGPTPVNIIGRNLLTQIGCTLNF
Chain of Disintegrin and metalloproteinase domain-containing protein 17 (Homo sapiens) (P78536 whole entry, the tested form may be a part): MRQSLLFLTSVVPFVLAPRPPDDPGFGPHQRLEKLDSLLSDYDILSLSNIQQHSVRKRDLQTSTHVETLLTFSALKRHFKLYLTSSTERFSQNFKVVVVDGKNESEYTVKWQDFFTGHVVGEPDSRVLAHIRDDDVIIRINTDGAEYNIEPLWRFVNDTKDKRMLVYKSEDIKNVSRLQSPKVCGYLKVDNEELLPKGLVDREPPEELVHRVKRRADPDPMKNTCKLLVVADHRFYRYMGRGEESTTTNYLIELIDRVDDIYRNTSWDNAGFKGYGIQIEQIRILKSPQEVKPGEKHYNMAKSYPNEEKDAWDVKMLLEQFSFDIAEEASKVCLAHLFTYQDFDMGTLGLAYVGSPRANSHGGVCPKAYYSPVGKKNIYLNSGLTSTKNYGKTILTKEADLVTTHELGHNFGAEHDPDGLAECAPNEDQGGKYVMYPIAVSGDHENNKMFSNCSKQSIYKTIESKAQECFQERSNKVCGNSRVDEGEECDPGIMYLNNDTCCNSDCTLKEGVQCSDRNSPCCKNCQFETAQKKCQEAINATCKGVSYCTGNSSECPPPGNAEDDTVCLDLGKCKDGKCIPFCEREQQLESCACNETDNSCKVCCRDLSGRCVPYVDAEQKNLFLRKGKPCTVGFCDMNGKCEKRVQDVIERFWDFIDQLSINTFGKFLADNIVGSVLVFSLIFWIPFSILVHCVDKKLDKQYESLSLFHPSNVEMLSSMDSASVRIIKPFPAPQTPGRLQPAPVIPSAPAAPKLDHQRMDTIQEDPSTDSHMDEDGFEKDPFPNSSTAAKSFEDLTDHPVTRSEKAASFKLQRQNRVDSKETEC
Chain of Cathepsin Z (Homo sapiens) (Q9UBR2 whole entry): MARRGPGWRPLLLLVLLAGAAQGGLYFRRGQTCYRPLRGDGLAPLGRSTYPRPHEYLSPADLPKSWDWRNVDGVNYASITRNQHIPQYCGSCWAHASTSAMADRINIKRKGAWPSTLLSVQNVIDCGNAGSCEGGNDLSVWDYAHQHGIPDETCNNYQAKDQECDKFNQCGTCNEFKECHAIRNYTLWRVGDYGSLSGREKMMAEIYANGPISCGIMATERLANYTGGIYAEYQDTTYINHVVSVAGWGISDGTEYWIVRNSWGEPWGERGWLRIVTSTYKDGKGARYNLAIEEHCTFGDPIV
Chain of Caspase-1 (Homo sapiens) (P29466 120-297 limits assumed): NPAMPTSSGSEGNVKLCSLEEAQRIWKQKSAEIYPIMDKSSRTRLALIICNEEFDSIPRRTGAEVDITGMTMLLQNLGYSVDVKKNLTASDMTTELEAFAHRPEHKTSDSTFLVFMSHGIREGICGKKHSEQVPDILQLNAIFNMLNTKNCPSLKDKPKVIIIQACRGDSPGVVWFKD
Chain of Caspase-1 (Homo sapiens) (P29466 317-404 limits assumed): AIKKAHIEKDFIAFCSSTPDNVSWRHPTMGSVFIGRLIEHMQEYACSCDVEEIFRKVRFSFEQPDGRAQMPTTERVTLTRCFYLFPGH
Chain of Calpain-1 catalytic subunit (Homo sapiens) (P07384 whole entry): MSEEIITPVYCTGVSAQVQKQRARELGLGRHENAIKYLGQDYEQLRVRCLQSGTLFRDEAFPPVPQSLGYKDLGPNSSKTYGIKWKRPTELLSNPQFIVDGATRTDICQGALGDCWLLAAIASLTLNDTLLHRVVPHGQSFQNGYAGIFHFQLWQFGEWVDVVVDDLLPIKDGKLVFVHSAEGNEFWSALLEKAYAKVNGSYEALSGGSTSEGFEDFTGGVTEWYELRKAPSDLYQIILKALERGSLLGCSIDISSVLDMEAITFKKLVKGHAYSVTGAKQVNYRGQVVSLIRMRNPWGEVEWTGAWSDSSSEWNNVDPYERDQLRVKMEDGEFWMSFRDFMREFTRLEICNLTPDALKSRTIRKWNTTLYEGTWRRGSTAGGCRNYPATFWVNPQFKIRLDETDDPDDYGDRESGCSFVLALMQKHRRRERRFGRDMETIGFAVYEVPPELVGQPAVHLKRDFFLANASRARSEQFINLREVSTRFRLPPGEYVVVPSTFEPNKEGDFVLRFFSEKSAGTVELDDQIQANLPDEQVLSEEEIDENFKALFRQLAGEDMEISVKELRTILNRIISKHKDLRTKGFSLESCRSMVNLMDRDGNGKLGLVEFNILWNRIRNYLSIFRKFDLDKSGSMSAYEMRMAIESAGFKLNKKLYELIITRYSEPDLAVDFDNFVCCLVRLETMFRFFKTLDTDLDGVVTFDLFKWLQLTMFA
Chain of Tissue-type plasminogen activator (Homo sapiens) (P00750 36-562 limits assumed): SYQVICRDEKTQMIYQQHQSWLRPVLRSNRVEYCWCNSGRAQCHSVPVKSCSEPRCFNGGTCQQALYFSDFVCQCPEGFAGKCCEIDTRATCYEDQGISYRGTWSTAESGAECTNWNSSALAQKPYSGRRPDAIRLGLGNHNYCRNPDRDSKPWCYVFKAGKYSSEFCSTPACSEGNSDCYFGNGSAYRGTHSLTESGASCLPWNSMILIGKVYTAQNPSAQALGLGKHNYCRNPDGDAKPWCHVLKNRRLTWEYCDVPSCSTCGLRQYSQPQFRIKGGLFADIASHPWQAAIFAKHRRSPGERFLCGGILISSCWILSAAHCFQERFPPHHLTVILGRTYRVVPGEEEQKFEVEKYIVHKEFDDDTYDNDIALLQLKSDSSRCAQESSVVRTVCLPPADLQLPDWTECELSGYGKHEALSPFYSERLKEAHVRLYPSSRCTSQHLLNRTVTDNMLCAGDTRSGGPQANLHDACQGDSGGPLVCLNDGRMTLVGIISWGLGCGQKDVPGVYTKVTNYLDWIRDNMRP
Chain of Procathepsin L (Homo sapiens) (P07711 114-333 limits assumed): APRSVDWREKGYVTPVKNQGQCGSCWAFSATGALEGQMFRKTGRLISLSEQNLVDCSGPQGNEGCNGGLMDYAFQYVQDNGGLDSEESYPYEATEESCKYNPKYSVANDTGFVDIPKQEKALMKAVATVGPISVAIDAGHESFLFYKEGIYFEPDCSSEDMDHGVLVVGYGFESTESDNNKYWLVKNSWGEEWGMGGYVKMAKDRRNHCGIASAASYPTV

## CC(C)C[C@H](NC(=O)[C@@H](NC(=O)c1cccc(-c2ccccc2)n1)[C@@H](C)O)B(O)O [DELANZOMIB]
[1]
  inhibition: 1%
[2]
  inhibition: 4%
Homo sapiens
  inhibition: 59%
[3]
  half-life: 53 h
[4]
  inhibition: 7%
[5]
  inhibition: 27%
Sus scrofa [6]
  inhibition: -5%
Trypsin (Homo sapiens)
  inhibition: 0%
Chymase
  IC50: 3530 nM
[7]
  IC50: 1500 nM
[8]
  inhibition: 1%
[9]
  half-life: 86 h
Caspase-1 (Homo sapiens)
  inhibition: 1%
[10]
  inhibition: 2%
Renin (Homo sapiens)
  inhibition: -3%
[11]
  half-life: 15 h
[12]
  inhibition: 1%
[13]
  inhibition: 0%
Caspase-9 (Homo sapiens)
  inhibition: -1%
Caspase-7 (Homo sapiens)
  inhibition: 0%
[14]
  inhibition: 0%
[15]
  inhibition: -3%
Sus scrofa [16]
  inhibition: -6%
Cathepsin G
  IC50: 2110 nM
Cytochrome P450 2C19
  Activity: Not Active
[17]
  half-life: > 0.667 h
[18]
  half-life: > 0.667 h
[19]
  IC50: 5330 nM
[20]
  clearance: 3.17 mL/min/kg
[21]
  AUC(0-inf): 1030 ng·h/mL
[22]
  inhibition: 5%
[23]
  inhibition: -2%
